Assay results published in the EternaBench riboswitch data.

What was measured:
MS2 coat protein [1] = assay: apparent Kd, MS2 coat protein; higher = weaker binding; RNA-MaP array; theophylline 2 mM where present
Procedure, shortened: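 Apparent Kd: the median of filtered binding-curve fits from single clusters. Designs were transcribed on Illumina sequencing-chip clusters by stalled E. coli RNA polymerase and titrated with SNAP-549-labelled MS2 coat protein from 0.7 or 1.5 nM, doubling to 3 µM, in 100 mM Tris-HCl pH 7.5, 80 mM KCl, 4 mM MgCl2, BSA, DTT, yeast tRNA and Tween-20. Each series ran without and then with constant ligand, and green signal was normalised to red-channel RNA signal and control-cluster median Fmax.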

MS2 coat protein [2] = assay: apparent Kd, MS2 coat protein; higher = weaker binding; RNA-MaP array
Procedure, shortened: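 Incubations were done at room temperature with fluorescently labeled MS2 coat protein at 1.5 nM to 3 μM and designed RNAs transcribed on an Illumina sequencing chip from sequenced DNA templates, with or without input ligand. Apparent Kd is the median of binding curves fitted for each cluster. Designs with fewer than 10 measured clusters were excluded.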

[3] = designed as: ON switch for theophylline, no ligand
[4] = ligand present: theophylline, designed as: ON switch for theophylline
[5] = designed as: OFF switch for theophylline, no ligand
[6] = ligand present: theophylline, designed as: OFF switch for theophylline

Sequence	apparent Kd (MS2 coat protein [1]; [3]) [nM]	apparent Kd (MS2 coat protein [1]; [4]) [nM]	apparent Kd (MS2 coat protein [1]; [5]) [nM]	apparent Kd (MS2 coat protein [1]; [6]) [nM]	further results
AUGUCGUUGAAUAUAGCGGCUUGGUGUGAUACCAGAAUGAUCUAAUUCCCUUGGCAGCAUUACAUGAGGAUCACCCAUGUUUAGG	25.2	29.2	–	–	–
UGACAUUGCUCAGAUACCAGACAUGAGGAUCACCCAUGUACCAAGAAAACGUACAAUAAUGUCCCUUGGCAGCUGAGCAAUGUCU	–	–	101	549	–
CAGAGCUACCGGGAUACCAGAAAUGGUAUUCCUUAAUUUCUUACAUGAGGAUCACCCAUGUUCCCUUGGCAGCUUGGUAGCUCUG	–	–	86.4	385	–
AGUGUUAUAACUGAUACCAGACUUUUGCUUAUACAUGAGGAUCACCCAUGUAAAAUGGUUGUCCCUUGGCAGCAGAAGUUACACA	69.1	327	–	–	–
CAUACUUUAGUAUGUUAUGUGGACAGUGAUACCAGAUACGAAAGUAUCCCUUGGCAGCACAACAUGAGGAUCACCCAUGUAUUUU	23	13.6	–	–	–
AUAUGAUCAUAGGAUACCAGAAAUGGUAUUCCUUUAUUUCUUACAUGAGGAUCACCCAUGUUCCCUUGGCAGCUUAUGAUCAUAU	–	–	126	115	–
ACCUCACUCUCUGAUACCAGCUAACAACAUGAGGAUCACCCAUGUCAGACUUGUAUUGAUAGCCCUUGGCAGCAGAGGUAACUGC	–	–	16.2	31.3	–
GAUGAACUAUUUGAUACCAGACCACAUGAGGAUCACCCAUGUGAGUUUCGUCCUUAGCCGGUCCCUUGGCAGCAAAUAGUUUAUC	–	–	16.9	52.5	–
AAUAACAUGAGGAUCACCCAUGUAAAAGAUACCAGAGUGAUGAUCCUCCCUUGGCAGCUUAAUAACGCUAUUGAUUACAAUAGCG	46.4	108	–	–	–
AAACUGGGUGUAAAAUAAAUAAUCACUGAUACCAGACUAUGAGAUGUCCCUUGGCAGCAGAAACAUGAGGAUCACCCAUGUAAUA	–	–	17.9	21.2	–
AACAAUGCACAUGAGGAUCACCCAUGUGAUACCAGCCGCAACAUAGGCCCUUGGCAGCAUGUGGGUAUAGAACGAUUUGGCUGAA	–	–	45.9	78.3	–
AUAGUCUAGAGUGAUACCAGACUACAUGAGGAUCACCCAUGUAUCUUUUGGUUAUCAUGUGUCCCUUGGCAGCACGCAUGUAUAG	–	–	10.1	24.5	–
CAGCACAUGAGGAUCACCCAUGUGAGGGAUACCAGCUCAGGCGUGGGCCCUUGGCAGCUCUCUGGCUGACGAAAGUCAGCCUGUG	13.2	16.7	–	–	–
ACAUGAGGAUCACCCAUGUCACGGCACGAUACCAGCUGAUGCGGUGGCCCUUGGCAGCGUGACGUUUGGUCCCGCGGAUGACACG	200	117	–	–	–
CAUGGGUGGGUGCUGCCACCCAUUGGUGAUACCAGCAUCGAAAGAUGCCCUUGGCAGCACCAACAUGAGGAUCACCCAUGUAAUA	118	320	–	–	–
UGUUUGGUGCGCGAGUGUUGGAUAAUUGAUACCAGUGUAGAAGUGCGCCCUUGGCAGCGAAUCCUAACAUGAGGAUCACCCAUGU	46.1	57.8	–	–	–
AAAUAAAUAACUGAUACCAGUGUACUGACAUGAGGAUCACCCAUGUUGGGUUUUGUUGUACACCCUUGGCAGCAGAAAUAUAAAA	–	–	35.3	73	–
AGCGAGAUCCGUGAUACCAGCUACAUGAGGAUCACCCAUGUGAGCGCGAAAGUGCUGUGUAGCCCUUGGCAGCACAGUGGAUCUC	–	–	10	43.2	–
ACAUGAGGAUCACCCAUGUCUGCCACUGAUACCAGCGGAAGCCCACGCCCUUGGCAGCAGAACAUGAGGAUCACCCAUGUAGGCU	232	198	–	–	–
UUAUUUAUAAUGGAUACCAGUGCUGUGGCCCGGCAUCCUGACAUGAGGAUCACCCAUGUGUACCCUUGGCAGCUGUUAUGGGUUU	–	–	22.6	–	–
GAGCUGAUGUAGAGCGAAUAUACGAGAGAUACCAGUACAGAAAUGUACCCUUGGCAGCUCAACUUUACAUGAGGAUCACCCAUGU	–	–	13.8	15.3	–
AUAUGAUCAUGUGAUACCAGAAAUGGUAUUCCUCGCUGGAUUACAUGAGGAUCACCCAUGUUCCCUUGGCAGCAUAUGAUCAUAU	–	–	21.4	269	–
ACAUGAGGAUCACCCAUGUUCCUCAUUGAUACCAGUGAAUUUAGACGCCCUUGGCAGCGAGUUUUUUUAGAAGAAGUUUUUUUUU	–	–	782	1070	–
UCGUGUGUUUCGGAUACCAGUGUGGUCGAUACAUGAGGAUCACCCAUGUUAGAGGAGGUACACCCUUGGCAGCCGGCUGUUGCGG	108	51.1	–	–	–
ACAUGAGGAUCACCCAUGUCUGCCUCGGAUACCAGCGGAAGAAAACGCCCUUGGCAGCCGAACAUGAGGAUCACCCAUGUAGGCU	48.2	56.8	–	–	–
UAUAUAUAUAGGGAUACCAGCAGAGAAAACGUUUAUCCUAACAUGAGGAUCACCCAUGUAUGCCCUUGGCAGCUUUAUAUAUAUA	–	–	22.9	31.2	–

Sequence	apparent Kd (MS2 coat protein [1]; [3]) [nM]	apparent Kd (MS2 coat protein [1]; [4]) [nM]	apparent Kd (MS2 coat protein [1]; [5]) [nM]	apparent Kd (MS2 coat protein [1]; [6]) [nM]	further results
CGAACAAAACUAAAUAAACAACUGGGUGAUACCAGUACAUGUGCGUACCCUUGGCAGCAUCCGGCCACAUGAGGAUCACCCAUGU	64.7	119	–	–	–
AGCGGAACGGAAGGGUCCCGAAAUUGUGAUACCAGCCUUGAAUCCGGCCCUUGGCAGCACAUGAGGAUCACCCAUGUACUGCGGU	–	–	13	45	–
UUCUACAUGAGGAUCACCCAUGUGGGUGAUACCAGCACUUUUUGGUGCCCUUGGCAGCACAUGAGAAUACCGUACGAUCGGCGAU	265	700	–	–	–
GAUCUGUCGGGUGAUACCAGCCUCGGCGCGUCUCGCGCUGAACAUGAGGAUCACCCAUGUGGCCCUUGGCAGCACAUGACAAAUC	574	44.2	–	–	–
AAGGUGAUCCCAGAUACCAGCUCAACAUGAGGAUCACCCAUGUACGGGACGAAAGUCCCGGGCCCUUGGCAGCUGGGUUGCCAAG	193	123	–	–	–
UUAGAUAUGACAGAUACCAGCGUGUUAUAAAACAUGAGGAUCACCCAUGUAGUGAUCGAGCGCCCUUGGCAGCUGGUGUGUUUGG	69.6	208	–	–	–
GUAUGGAAACAUACUAGGGUAUCAUGAGAUACCAGUACAGAAAUGUACCCUUGGCAGCUCAAGCAUACAUGAGGAUCACCCAUGU	–	–	16.4	27.1	–
ACAUGAGGAUCACCCAUGUCAAGGCACGAUACCAGCUGAUCCGGUGGCCCUUGGCAGCGUCACGUUUGGUCCCGCGGAUGACACG	64.7	108	–	–	–
UCACGUGGGAAUGAUACCAGCCACAUGAGGAUCACCCAUGUGCAUGGUGUGAGCUUCACGGGCCCUUGGCAGCAUUUCAAGUCGC	–	–	48	69.5	–
UAACAUGAGGAUCACCCAUGUAUAGUCGAUACCAGCUCAAGGGAGAGCCCUUGGCAGCGACACUGGUAUCCAUGGGUGUGGAUAC	82.3	81.3	–	–	–
ACAUGAGGAUCACCCAUGUUCCUCGCCGAUACCAGUGAAGAAGAACGCCCUUGGCAGCGGAAAGAAUAUUUUGGAGAUGAGAUAU	–	–	204	270	–
GGGUAAGAUCCGGAUACCAGCGAACAUGAGGAUCACCCAUGUGAAAUAAGAUAGAAUAAACGCCCUUGGCAGCCGAAAUAGAGUU	77.3	30.1	–	–	–
AUCGUACCUGGUGAUACCAGCAAGUGAUUAUAACAUGAGGAUCACCCAUGUAAUCAGUGAUGCCCUUGGCAGCAUAAUCGGUACA	26.3	21.3	–	–	–
ACAUGAGGAUCACCCAUGUAGUGGCACGAUACCAGCUGAUCCCGUGGCCCUUGGCAGCGUCCGGUGUGGUGCGCCGGGUUGGAGC	49.1	61.7	–	–	–
CCUGCGUUUCUUUUCUUUCGCAGGAAUGAUACCAGUAGGGAAACCUACCCUUGGCAGCAUGGGACAUGAGGAUCACCCAUGUUAU	350	55.1	–	–	–
AUUCAUAAUUGGGUAAAUGGAUAGAGUGAUACCAGUCAUAUACAUGACCCUUGGCAGCACAAGGACAUGAGGAUCACCCAUGUCA	24.2	16.3	–	–	–
AAUAACAUGAGGAUCACCCAUGUAAAAGAUACCAGAUGCAUGAUGAUCCCUUGGCAGCUUAAAACGCGAUUGAUUACAAUCGCGA	33.3	107	–	–	–
GAGUUCCUGAGAGAUACCAGUGAGGCCACAUGAGGAUCACCCAUGUCCCUCACUCCGGCCCACCCUUGGCAGCUCGAAAGAUAUU	–	–	10.9	68.1	–
UGUAACAUGAGGAUCACCCAUGUGAGUGAUACCAGAUUAGUAUUAGUCCCUUGGCAGCACAUUGGGCGAGUGUAUAGUCUAUGCG	154	–	–	–	–
AGUACUCGAACGGAUACCAGCCGGACAUGAGGAUCACCCAUGUCCUACCAUGUCUCGGUUGGCCCUUGGCAGCCGUUCGUGUACA	83.4	234	–	–	–
ACGUCCGGAUUAAUCGUGGGCAUGGUCGAUACCAGUAUUUUAAUCUACCCUUGGCAGCGACAUGAGGAUCACCCAUGUGCGAUGA	–	–	16.7	30.9	–
AUCGUACCUGAUGAUACCAGCAAGUGAUCAUAACAUGAGGAUCACCCAUGUAAUCAGUGAUGCCCUUGGCAGCAUAGUCGAUACA	164	99.8	–	–	–
GGGUAUGAUCCGGAUACCAGCGAACAUGAGGAUCACCCAUGUGACCUAAGAUAGGCUAAACGCCCUUGGCAGCCGAGAUUGCGUU	48.4	31.5	–	–	–
AACACACCAAAUGAUACCAGCUACAACAUGAUACAAAACCACAUGAGGAUCACCCAUGUAAGCCCUUGGCAGCAUACUACUGUAA	–	–	–	–	apparent Kd (MS2 coat protein [2]; [5]): 18.1 nM; apparent Kd (MS2 coat protein [2]; [6]): 42.5 nM
GAUUAAAAGAUAGGAUAUUUUGAAAUCGUCACAUGAGGAUCACCCAUGUAUGGCCUGGGCAAUCAAAAGAAGGAUCUUUCUGAU	–	–	–	–	apparent Kd (MS2 coat protein [2]; designed as: OFF switch for flavin mononucleotide, no ligand): 11.2 nM; apparent Kd (MS2 coat protein [2]; ligand present: flavin mononucleotide, designed as: OFF switch for flavin mononucleotide): 6.84 nM
